Experimental data as given in ChEMBL document CHEMBL4390663, “Cationic biaryl 1,2,3-triazolyl peptidomimetic amphiphiles: synthesis, antibacterial evaluation and preliminary mechanism of action studies” (Eur J Med Chem, 2019).
Converted amounts (≈) assume the structure as drawn.

Columns and labels:
[1] = system: Acinetobacter baumannii; assay: Antimicrobial activity against Acinetobacter baumannii ATCC 19606 incubated for 18 hrs by CLSI method; assay type: functional; settings: ATCC 19606 = CIP 70.34 = JCM 6841, 18 h
Summary of the method: (§1)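 Screen run by CO-ADD: mid-log cultures in cation-adjusted MHB, 5 × 10^5 CFU/mL, compounds at up to 32 μg/mL in 1:2 serial dilutions (8 steps), final DMSO ≤0.5%, duplicate. 37 °C for 18 h without shaking; OD600 read against media-only and untreated-bacteria references. MIC = lowest concentration giving ≥80% inhibition; colistin standard.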

[2] = system: Staphylococcus aureus; assay: Antimicrobial activity against Staphylococcus aureus ATCC 29213 incubated for 24 hrs by CLSI method; assay type: functional; settings: ATCC 29213, 24 h
Summary of the method: (§2)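 Broth microdilution per CLSI aerobic guidance in Mueller Hinton broth, ambient air, 35 °C for 24 h. DMSO stocks were diluted in water, then serially diluted with double-strength broth inoculum added, for final 0.25–128 μg/mL. […] MIC was read visually as the lowest concentration inhibiting growth; the modal value of triplicates was recorded.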

[3] = system: Streptococcus pneumoniae; assay: Antibacterial activity against Streptococcus pneumoniae ATCC 49619 incubated for 24 hrs by CLSI method; assay type: functional; settings: ATCC 49619, 24 h
Summary of the method: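 CLSI broth microdilution in MHB with 2.5% lysed horse blood, 5% CO2, 35 °C, 24 h. Compounds from 5 mg/mL DMSO stocks diluted in water plus double-strength broth; final 0.25–128 μg/mL. […] Triplicate; modal MIC read visually as lowest growth-inhibiting concentration.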

[4] = Cytotoxicity against human HEK293 cells assessed as reduction in cell growth incubated for 20 hrs by resazurin dye-based fluorometric assay
Summary of the method: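 HEK293 cells, 5000 per well in DMEM + 10% FBS, exposed to compounds (top 32 μg/mL, 1:2 serial dilution ×8, ≤0.5% DMSO, duplicate) for 20 h at 37 °C, 5% CO2. Resazurin added (2.3 μg/mL final), 3 h further; fluorescence ex 560/em 590 nm. CC50 from sigmoidal dose-response fit against log concentration; tamoxifen standard.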

[5] = system: Clostridioides difficile; assay: Antibacterial activity against Clostridium difficile ATCC 700057 incubated for 48 hrs by CLSI method; assay type: functional; settings: ATCC 700057, 48 h
Summary of the method: (§3)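 Broth microdilution per CLSI anaerobe method in pre-reduced (2-4 h) Brucella broth with haemin and vitamin K, 35 °C anaerobically for 48 h. Compounds from 5 mg/mL DMSO stocks, twofold dilutions in water mixed with double-strength broth; final 0.25–128 μg/mL. […] Triplicate; modal MIC read visually as lowest concentration inhibiting growth.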

[6] = system: Pseudomonas aeruginosa; assay: Antimicrobial activity against Pseudomonas aeruginosa ATCC 27853 incubated for 18 hrs by CLSI method; assay type: functional; settings: ATCC 27853, 18 h; summary of the method: as §1
[7] = system: Staphylococcus aureus; assay: Antibacterial activity against methicillin-resistant Staphylococcus aureus NCTC 10442 incubated for 24 hrs by CLSI method; assay type: functional; settings: NCTC 10442, 24 h; summary of the method: as §2
[8] = system: Enterococcus faecalis; assay: Antibacterial activity against Enterococcus faecalis ATCC 29212 incubated for 24 hrs by CLSI method; assay type: functional; settings: ATCC 29212, 24 h
[9] = system: Clostridioides difficile; assay: Antibacterial activity against Clostridium difficile NSW132 RT027 incubated for 48 hrs by CLSI method; assay type: functional; settings: NSW132 RT027, 48 h; summary of the method: as §3
[10] = system: Escherichia coli; assay: Antibacterial activity against Escherichia coli ATCC 25922 incubated for 18 hrs by CLSI method; assay type: functional; settings: ATCC 25922, 18 h; summary of the method: as §1
[11] = system: Staphylococcus aureus; assay: Antimicrobial activity against Staphylococcus aureus ATCC 43300 incubated for 18 hrs by CLSI method; assay type: functional; settings: ATCC 43300, 18 h
[12] = system: Klebsiella pneumoniae; assay: Antibacterial activity against Klebsiella pneumoniae 700603 incubated for 18 hrs by CLSI method; assay type: functional; settings: Klebsiella pneumoniae, 700603, 18 h; summary of the method: as §1

SMILES	MIC [1]	MIC [2]	MIC [3]	CC50 at 20 h [4]	MIC [5]	MIC [6]	MIC [7]	MIC [8]	MIC [9]	MIC [10]	MIC [11]	MIC [12]
CC(C)CCOc1ccccc1-c1ccccc1OCc1cn(C[C@@H](CCCNC(=N)N)NC(=O)Cc2ccccc2)nn1.Cl	> 32 µg/mL	16 µg/mL	16 µg/mL	29 µg/mL	64 µg/mL	> 32 µg/mL	16 µg/mL	16 µg/mL	16 µg/mL	> 32 µg/mL	16 µg/mL	> 32 µg/mL
CC(C)CCOc1ccc2ccccc2c1-c1c(OCc2cn(C[C@@H](CCCCN)NC(=O)Cc3ccc(Br)cc3)nn2)ccc2ccccc12.Cl		4 µg/mL	32 µg/mL		32 µg/mL		8 µg/mL	8 µg/mL	64 µg/mL			
CC(C)CCOc1ccc2ccccc2c1-c1c(OCc2cn(C[C@@H](CCCNC(=N)N)NC(=O)OCc3ccccc3)nn2)ccc2ccccc12.Cl	> 32 µg/mL	4 µg/mL	8 µg/mL	13.8 µg/mL	32 µg/mL	> 32 µg/mL	4 µg/mL	8 µg/mL	32 µg/mL	> 32 µg/mL	4 µg/mL	> 32 µg/mL
CC(C)CCOc1ccccc1-c1ccccc1OCc1cn(C[C@@H](CCCCN)NC(=O)[C@@H](CCCNC(=N)N)n2cc(Cc3ccccc3)nn2)nn1.Cl.Cl	8 µg/mL	8 µg/mL	4 µg/mL	21.9 µg/mL	16 µg/mL	16 µg/mL	8 µg/mL	16 µg/mL	16 µg/mL	16 µg/mL	4 µg/mL	16 µg/mL
CC(C)CCOc1ccc2ccccc2c1-c1c(OCc2cn(C[C@@H](CCCCN)NC(=O)CC(C)C)nn2)ccc2ccccc12.Cl		8 µg/mL	16 µg/mL		16 µg/mL		8 µg/mL	8 µg/mL	32 µg/mL			
CC(C)CCOc1ccc2ccccc2c1-c1c(OCc2cn(C[C@@H](CCCCN)NC(=O)Cc3ccccc3)nn2)ccc2ccccc12.Cl	> 32 µg/mL	8 µg/mL	32 µg/mL	8.6 µg/mL	16 µg/mL	> 32 µg/mL	8 µg/mL	8 µg/mL	32 µg/mL	> 32 µg/mL	8 µg/mL	> 32 µg/mL
CC(C)CCOc1ccccc1-c1ccccc1OCc1cn(C[C@@H](CCCCN)NC(=O)[C@@H](CCCNC(=N)N)n2cc(CCc3ccccc3)nn2)nn1.Cl.Cl	16 µg/mL	4 µg/mL	8 µg/mL	> 32 µg/mL	8 µg/mL	8 µg/mL	4 µg/mL	8 µg/mL	8 µg/mL	8 µg/mL	2 µg/mL	16 µg/mL
CC(C)CCOc1ccccc1-c1ccccc1OCc1cn(C[C@@H](CCCNC(=N)N)NC(=O)CCc2ccccc2)nn1.Cl	> 32 µg/mL	16 µg/mL	32 µg/mL	> 32 µg/mL	128 µg/mL	> 32 µg/mL	16 µg/mL	16 µg/mL	16 µg/mL	> 32 µg/mL	16 µg/mL	> 32 µg/mL
CC/C(=C(\c1ccccc1)c1ccc(OCCN(C)C)cc1)c1ccccc1 [TAMOXIFEN]				13.1 µg/mL (≈ 35.3 µM)								
CC(C)CCOc1ccccc1-c1ccccc1OCc1cn(C[C@@H](CCCNC(=N)N)NC(=O)[C@@H](CCCCN)N=[N+]=[N-])nn1.Cl.Cl	16 µg/mL	16 µg/mL	8 µg/mL	> 32 µg/mL	64 µg/mL	32 µg/mL	16 µg/mL	16 µg/mL	32 µg/mL	16 µg/mL	8 µg/mL	32 µg/mL
CC(C)CCOc1ccc2ccccc2c1-c1c(OCc2cn(C[C@@H](CCCCN)NC(=O)C3(N)CCOCC3)nn2)ccc2ccccc12.Cl.Cl		16 µg/mL	16 µg/mL		32 µg/mL		16 µg/mL	16 µg/mL	64 µg/mL			
CC(C)CCOc1ccccc1-c1ccccc1OCc1cn(C[C@@H](CCCNC(=N)N)NC(=O)[C@@H](CCCCN)n2cc(Cc3ccccc3)nn2)nn1.Cl.Cl	16 µg/mL	4 µg/mL	4 µg/mL	17.8 µg/mL	64 µg/mL	16 µg/mL	4 µg/mL	8 µg/mL	64 µg/mL	8 µg/mL	4 µg/mL	32 µg/mL
CC(C)CCOc1ccc2ccccc2c1-c1c(OCc2cn(C[C@@H](CCCCN)NC(=O)c3ccco3)nn2)ccc2ccccc12.Cl		8 µg/mL	16 µg/mL		16 µg/mL		8 µg/mL	8 µg/mL	32 µg/mL			
CC(C)CCOc1ccc2ccccc2c1-c1c(OCc2cn(C[C@@H](CCCCN)NC(=O)OCc3ccccc3)nn2)ccc2ccccc12.Cl		4 µg/mL	16 µg/mL		32 µg/mL		8 µg/mL	8 µg/mL	32 µg/mL			
CC(C)CCOc1ccc2ccccc2c1-c1c(OCc2cn(C[C@@H](CCCCN)NC(=O)[C@@H]3CCC(=O)N3)nn2)ccc2ccccc12.Cl		16 µg/mL	32 µg/mL		32 µg/mL		16 µg/mL	16 µg/mL	64 µg/mL			
Cc1ccc(CC(=O)N[C@H](CCCCN)Cn2cc(COc3ccc4ccccc4c3-c3c(OCCC(C)C)ccc4ccccc34)nn2)cc1.Cl		8 µg/mL	32 µg/mL		16 µg/mL		8 µg/mL	8 µg/mL	32 µg/mL			
CC(C)CCOc1ccc2ccccc2c1-c1c(OCc2cn(C[C@@H](CCCCN)NC(=O)c3cccs3)nn2)ccc2ccccc12.Cl		8 µg/mL	16 µg/mL		32 µg/mL		8 µg/mL	8 µg/mL	64 µg/mL			
CC(C)CCOc1ccc2ccccc2c1-c1c(OCc2cn(C[C@@H](CCCCN)NC(=O)C3CC3)nn2)ccc2ccccc12.Cl		8 µg/mL	16 µg/mL		16 µg/mL		8 µg/mL	8 µg/mL	64 µg/mL			
CC(C)CCOc1ccc2ccccc2c1-c1c(OCc2cn(C[C@@H](CCCCN)NC(=O)C3=CCCCC3)nn2)ccc2ccccc12.Cl		8 µg/mL	16 µg/mL		32 µg/mL		8 µg/mL	8 µg/mL	32 µg/mL			
CC(C)CCOc1ccc2ccccc2c1-c1c(OCc2cn(C[C@@H](CCCCN)NC(=O)[C@@H](CCCNC(=N)N)NC(=O)CCCc3ccccc3)nn2)ccc2ccccc12.Cl.Cl		2 µg/mL	4 µg/mL		8 µg/mL		4 µg/mL	2 µg/mL	16 µg/mL			
CC(C)CCOc1ccc2ccccc2c1-c1c(OCc2cn(C[C@@H](CCCCN)NC(=O)[C@@H](CCCNC(=N)N)NC(=O)OCC3c4ccccc4-c4ccccc43)nn2)ccc2ccccc12.Cl.Cl		8 µg/mL	8 µg/mL		32 µg/mL		8 µg/mL	8 µg/mL	64 µg/mL			
CC(C)CCOc1ccc2ccccc2c1-c1c(OCc2cn(C[C@@H](CCCCN)NC(=O)C3=CCCC3)nn2)ccc2ccccc12.Cl		8 µg/mL	16 µg/mL		32 µg/mL		8 µg/mL	8 µg/mL	64 µg/mL			
CC(C)CCOc1ccc2ccccc2c1-c1c(OCc2cn(C[C@@H](CCCCN)NC(=O)c3ccccc3)nn2)ccc2ccccc12.Cl		8 µg/mL	16 µg/mL		32 µg/mL		8 µg/mL	8 µg/mL	32 µg/mL			
CC(C)CCOc1ccc2ccccc2c1-c1c(OCc2cn(C[C@@H](CCCCN)NC(=O)c3ccc4ccccc4c3)nn2)ccc2ccccc12.Cl		16 µg/mL	32 µg/mL		64 µg/mL		16 µg/mL	8 µg/mL	64 µg/mL			
CC(C)CCOc1ccc2ccccc2c1-c1c(OCc2cn(C[C@@H](CCCCN)NC(=O)CCCc3ccccc3)nn2)ccc2ccccc12.Cl		8 µg/mL	32 µg/mL		32 µg/mL		16 µg/mL	8 µg/mL	64 µg/mL			
